Source: ChEMBL document CHEMBL3227986, “Design of species- or isozyme-specific enzyme inhibitors. 1. Effect of thymidine substituents on affinity for the thymidine site of hamster cytoplasmic thymidine kinase” (J Med Chem, 1979)
Activity calls are given as the source filed them. The rule behind the calls is not given here.

Key:
[1] = target: T1, Thymidine kinase, cytosolic (Cricetulus griseus) (UniProt P09768); assay: Inhibition of thymidine kinase in BHK21 (C13) cells using thymidine as substrate assessed as formation of TMP at 15.5 mM; format: cell-based; conditions: Mesocricetus auratus
T1 sequence (whole entry): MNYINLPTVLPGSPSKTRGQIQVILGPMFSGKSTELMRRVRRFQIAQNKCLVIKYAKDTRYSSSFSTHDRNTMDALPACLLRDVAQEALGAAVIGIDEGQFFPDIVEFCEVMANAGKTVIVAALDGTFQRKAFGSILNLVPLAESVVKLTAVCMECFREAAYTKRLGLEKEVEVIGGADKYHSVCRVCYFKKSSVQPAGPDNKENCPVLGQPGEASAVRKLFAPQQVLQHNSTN
Procedure, shortened: (§1)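 BHK21(C13) 100000g supernatant in Tris-HCl 0.05 M pH 8.0, ATP 5 mM, MgCl2 2.5 mM, [14C]thymidine 3.6 μM, 10 min at 37 °C. Reaction stopped by boiling; [14C]TMP bound to DEAE-cellulose disks and counted by liquid scintillation, corrected for unincubated blanks.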

[2] = target: T1, Thymidine kinase, cytosolic (Cricetulus griseus); assay: Inhibition of thymidine kinase in BHK21 (C13) cells using thymidine as substrate assessed as formation of TMP at 7.8 mM; format: cell-based; conditions: Mesocricetus auratus; procedure, shortened: as §1
[3] = target: T2, Thymidine kinase 2, mitochondrial (Homo sapiens) (UniProt O00142); assay: Inhibition of human mitochondrial thymidine kinase using [14C]thymidine at 0.19 mM after 10 mins by liquid scintillation spectrometer analysis relative to control in presence of Mg2+
T2 sequence (whole entry): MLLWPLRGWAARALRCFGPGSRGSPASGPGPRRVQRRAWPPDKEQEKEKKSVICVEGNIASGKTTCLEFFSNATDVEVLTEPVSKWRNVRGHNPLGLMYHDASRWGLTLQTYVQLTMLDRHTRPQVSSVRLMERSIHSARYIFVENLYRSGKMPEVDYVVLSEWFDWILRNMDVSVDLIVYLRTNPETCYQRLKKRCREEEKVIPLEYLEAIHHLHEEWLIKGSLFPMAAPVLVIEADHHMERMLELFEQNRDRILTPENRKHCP

[4] = target: T1, Thymidine kinase, cytosolic (Cricetulus griseus); assay: Inhibition of thymidine kinase in BHK21 (C13) cells using [14C]thymidine at 200 uM after 10 mins by liquid scintillation spectrometer analysis relative to control in presence of Mg2+; format: cell-based; conditions: Mesocricetus auratus
[5] = target: T2, Thymidine kinase 2, mitochondrial (Homo sapiens); assay: Effect on human mitochondrial thymidine kinase using [14C]thymidine at 2 mM after 10 mins by liquid scintillation spectrometer analysis relative to control in presence of Mg2+
[6] = target: T3, Thymidine kinase, cytosolic (Homo sapiens) (UniProt P04183); assay: Effect on human cytoplasmic thymidine kinase using [14C]thymidine at 2 mM after 10 mins by liquid scintillation spectrometer analysis relative to control in presence of Mg2+
T3 sequence (whole entry): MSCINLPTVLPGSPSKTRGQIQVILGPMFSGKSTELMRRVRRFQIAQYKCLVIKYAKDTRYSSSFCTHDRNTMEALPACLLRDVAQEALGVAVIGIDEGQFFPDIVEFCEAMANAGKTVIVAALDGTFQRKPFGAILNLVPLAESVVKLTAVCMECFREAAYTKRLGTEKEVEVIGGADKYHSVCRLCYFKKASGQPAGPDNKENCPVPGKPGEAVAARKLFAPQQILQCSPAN

[7] = target: T1, Thymidine kinase, cytosolic (Cricetulus griseus); assay: Effect on thymidine kinase in BHK21 (C13) cells using [14C]thymidine at 5 mM after 10 mins by liquid scintillation spectrometer analysis relative to control in presence of Mg2+; format: cell-based; conditions: Mesocricetus auratus
Procedure, shortened: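 BHK21(C13) high-speed supernatant, 10 min at 37 °C, [14C]TMP on DEAE-cellulose disks, scintillation counting. Phosphate donors (nucleoside triphosphates 5 mM, giving 2.5 mM Mg2+ triphosphates) tested with 14.4 μM [14C]thymidine. Inhibitor assays used 0.19 mM [14C]thymidine: 5-iodo nucleosides at 0.19 mM with saturating Mg2+-ATP, or dCTP 5 mM with ATP 5 mM and MgCl2 7.5 mM.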

[8] = target: T1, Thymidine kinase, cytosolic (Cricetulus griseus); assay: Inhibition of thymidine kinase in BHK21 (C13) cells using thymidine as substrate assessed as formation of TMP at 0.2 mM; format: cell-based; conditions: Mesocricetus auratus; procedure, shortened: as §1
[9] = target: T1, Thymidine kinase, cytosolic (Cricetulus griseus); assay: Inhibition of thymidine kinase in BHK21 (C13) cells using thymidine as substrate assessed as formation of TMP at 0.1 mM; format: cell-based; conditions: Mesocricetus auratus; procedure, shortened: as §1
[10] = target: T1, Thymidine kinase, cytosolic (Cricetulus griseus); assay: Activity at thymidine kinase in BHK21 (C13) cells at 54 to 542 uM after 30 mins relative to thymidine; format: cell-based; conditions: Mesocricetus auratus
Procedure, shortened: (§2)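 Radiolabeled thymidine or 2'-deoxyuridine derivatives tested as substrates: 40 μL BHK21(C13) 100000g supernatant, Tris-HCl 0.05 M pH 8.0, ATP 5 mM, MgCl2 2.5 mM, no thymidine, 30 min at 37 °C. Products separated by paper electrophoresis in 0.05 M triethylammonium bicarbonate pH 7.6; radioactivity counted in the TMP region.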

[11] = target: T1, Thymidine kinase, cytosolic (Cricetulus griseus); assay: Inhibition of thymidine kinase in BHK21 (C13) cells using thymidine as substrate assessed as formation of TMP at 6 mM; format: cell-based; conditions: Mesocricetus auratus; procedure, shortened: as §1
[12] = target: T1, Thymidine kinase, cytosolic (Cricetulus griseus); assay: Inhibition of thymidine kinase in BHK21 (C13) cells using thymidine as substrate assessed as formation of TMP at 12 mM; format: cell-based; conditions: Mesocricetus auratus; procedure, shortened: as §1
[13] = target: T1, Thymidine kinase, cytosolic (Cricetulus griseus); assay: Activity at thymidine kinase in BHK21 (C13) cells at 400 uM after 30 mins relative to thymidine; format: cell-based; conditions: Mesocricetus auratus; procedure, shortened: as §2
[14] = target: T1, Thymidine kinase, cytosolic (Cricetulus griseus); assay: Inhibition of thymidine kinase in BHK21 (C13) cells using thymidine as substrate assessed as formation of TMP at […]; format: cell-based; conditions: Mesocricetus auratus
[15] = target: T1, Thymidine kinase, cytosolic (Cricetulus griseus); assay: Inhibition of thymidine kinase in BHK21 (C13) cells using thymidine as substrate assessed as formation of TMP at 0.74 mM; format: cell-based; conditions: Mesocricetus auratus; procedure, shortened: as §1
[16] = target: T1, Thymidine kinase, cytosolic (Cricetulus griseus); assay: Inhibition of thymidine kinase in BHK21 (C13) cells using [14C]thymidine at 50 uM after 10 mins by liquid scintillation spectrometer analysis relative to control in presence of Mg2+; format: cell-based; conditions: Mesocricetus auratus
[17] = target: T1, Thymidine kinase, cytosolic (Cricetulus griseus); assay: Inhibition of thymidine kinase in BHK21 (C13) cells using [14C]thymidine at 100 to 200 uM after 10 mins by liquid scintillation spectrometer analysis relative to control in presence of Mg2+; format: cell-based; conditions: Mesocricetus auratus
[18] = target: T1, Thymidine kinase, cytosolic (Cricetulus griseus); assay: Inhibition of thymidine kinase in BHK21 (C13) cells using thymidine as substrate assessed as formation of TMP at 2 mM; format: cell-based; conditions: Mesocricetus auratus; procedure, shortened: as §1
[19] = target: T1, Thymidine kinase, cytosolic (Cricetulus griseus); assay: Inhibition of thymidine kinase in BHK21 (C13) cells using thymidine as substrate assessed as formation of TMP at 4 mM; format: cell-based; conditions: Mesocricetus auratus; procedure, shortened: as §1

CCCn1c(=O)ccn([C@H]2C[C@H](O)[C@@H](CO)O2)c1=O
inhibition [1]: 36% | inhibition [2]: 18%

O=c1[nH]c(=O)n([C@H]2C[C@H](O)[C@@H](CO)O2)cc1I
inhibition [3]: 31%

CC(=O)Nc1cn([C@H]2C[C@H](O)[C@@H](COP(=O)(O)OP(=O)(O)OP(=O)(O)O)O2)c(=O)[nH]c1=O
inhibition [4]: Active

Nc1ncnc2c1ncn2[C@@H]1O[C@H](COP(=O)(O)OP(=O)(O)OP(=O)(O)O)[C@@H](O)[C@H]1O
Activity [5]: 100% | Activity [6]: 100% | Activity [7]: 100%

O=c1ccn([C@H]2C[C@H](O)[C@@H](CO)O2)c(=O)[nH]1
inhibition [8]: 59% | inhibition [9]: 38%

Nc1ccn([C@@H]2O[C@H](COP(=O)(O)OP(=O)(O)OP(=O)(O)O)[C@@H](O)[C@H]2O)c(=O)n1
Activity [5]: 79% | Activity [6]: 21% | Activity [7]: 15%

CCCn1c(=O)c(C)cn([C@H]2C[C@H](O)[C@@H](CO)O2)c1=O
inhibition [8]: 34% | inhibition [9]: 16%

CCNc1cn([C@H]2C[C@H](O)[C@@H](COP(=O)(O)OP(=O)(O)OP(=O)(O)O)O2)c(=O)[nH]c1=O
inhibition [4]: Active

Nc1nc(=O)c2ncn([C@@H]3O[C@H](COP(=O)(O)OP(=O)(O)OP(=O)(O)O)[C@@H](O)[C@@H]3O)c2[nH]1
Activity [5]: 46% | Activity [6]: 36% | Activity [7]: 6%

CC(=O)NCc1cn([C@H]2C[C@H](O)[C@@H](CO)O2)c(=O)[nH]c1=O
Activity [10]: < 0.25% | inhibition [11]: 0% | inhibition [12]: 0%

CC(=O)NCC(O)[C@H]1O[C@@H](n2cc(C)c(=O)[nH]c2=O)C[C@@H]1O (stereo in doubt; [14C]4b)
Activity [13]: inactive

Nc1ccn([C@H]2C[C@H](O)[C@@H](CO)O2)c(=O)n1
inhibition [14]: 10% | inhibition [15]: 24%

Cc1cn([C@H]2C[C@H](O)[C@@H](COP(=O)(O)OP(=O)(O)OP(=O)(O)O)O2)c(=O)[nH]c1=O
inhibition [16]: Active

CCC(=O)NCC(OP(=O)(O)OP(=O)(O)OP(=O)(O)O)[C@H]1O[C@@H](n2cc(C)c(=O)[nH]c2=O)C[C@@H]1O (single isomer, unassigned)
inhibition [17]: Active

O=C(CI)NCCC(=O)Nc1cn([C@H]2C[C@H](O)[C@@H](CO)O2)c(=O)[nH]c1=O
inhibition [18]: 22% | inhibition [19]: 36%
